≈ marks a conversion by molar mass, not a printed value.
Columns and labels:
[1] = Selectivity index, ratio of cytotoxic concentration for human HaCaT cells by neutral red uptake assay to MIC for Mycobacterium tuberculosis H37Rv ATCC 27294; assay type: toxicity; details: read-out: Selectivity Index
[2] = Stability of the compound in PBS containing 10% DMSO at 25 degC measured after 9 hrs by HPLC analysis; assay type: physicochemical; details: buffer
[3] = system: Mycobacterium tuberculosis; test: Antitubercular activity against Mycobacterium tuberculosis H37Rv ATCC 27294 after 7 days by resazurin dye based assay; assay type: functional; details: H37Rv ATCC 27294, 168 h
Procedure, shortened: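 Resazurin microtiter MIC in 7H9 with 10% ADC. Two-fold dilutions from 1 mg/mL DMSO stocks span 25.0–0.05, 10.0–0.02 or 0.02–0.0004 µg/mL, with 2.5% DMSO final. Inoculum is bead-declumped culture grown in 7H9/10% OADC/0.05% Tween 80, diluted to OD600 0.006. Plates run 7 days at 37 °C, then 0.01% resazurin for 48 h. MIC is the lowest concentration preventing the blue-to-pink change. Three independent tests.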

[4] = Stability of the compound in PBS containing 10% DMSO at 37 degC measured after 12 hrs by HPLC analysis; assay type: physicochemical; details: read-out: Stability
[5] = organism: Danio rerio; test: Cardiotoxicity in Zebrafish AB embryos assessed as heart beat rate at 15 uM measured at 5 days post fertilization by stereomicroscopic method (reference value: 148.1 to 158.2 bpm); assay type: organism-based; details: in vivo, 120 h
[6] = organism: Danio rerio; test: Induction of neurological impairment in Zebrafish AB embryos assessed as alteration in locomotor activity by measuring swimming activity at 3 to 20 uM measured at 5 days post fertilization; assay type: organism-based; details: in vivo, 120 h
Procedure, shortened: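 Larvae were exposed from 2 hpf in fish water with 1% DMSO. At 5 dpf each larva was placed singly in a well of water or treatment solution. After 1 min acclimation, it was video-tracked for 5 min at 15 positions/s, and distance travelled was scored.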

[7] = Cytotoxicity against African green monkey Vero assessed as cell viability at 10 ug/ml after 72 hrs by MTT assay (reference value: 100%); assay type: cell-based; details: chlorocebus sabaeus, Vero cells; read-out: Activity
Procedure, shortened: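 Cells were grown in DMEM with 10% heat-inactivated FBS and penicillin-streptomycin, seeded at 2×10^3/well (HepG2, HaCat) or 1×10^3/well (Vero), then left 24 h. Compound was applied at 10 µg/mL final (2% DMSO) for 72 h at 37 °C, 5% CO2. MTT 1 mg/mL was added for 3 h, formazan dissolved in DMSO, and A595 read. Viability is expressed relative to 2% DMSO wells; mean ± SEM, triplicates, three independent experiments.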

[8] = Selectivity index, ratio of cytotoxic concentration for human HepG2 cells by neutral red uptake assay to MIC for Mycobacterium tuberculosis H37Rv ATCC 27294; assay type: toxicity; details: read-out: Selectivity Index
[9] = Selectivity index, ratio of cytotoxic concentration for human HaCaT cells by MTT assay to MIC for Mycobacterium tuberculosis H37Rv ATCC 27294; assay type: toxicity; details: read-out: Selectivity Index
[10] = Stability of the compound in PBS containing 10% DMSO at 25 degC measured after 12 hrs by HPLC analysis; assay type: physicochemical; details: buffer
[11] = organism: Danio rerio; test: Toxicity in Zebrafish AB embryos assessed as morphological alteration by measuring effect on body length of larvae at 3 to 20 uM measured at 2 to 5 days post fertilization by stereomicroscopic method; assay type: organism-based; details: in vivo
Procedure, shortened: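 AB embryos are treated from 2 hpf to 5 dpf at 3.0, 15.0 and 20.0 µM in fish water with 1% DMSO, at 28 °C. Controls are fish water and 1% DMSO. Larvae are photographed under a stereomicroscope (3×) at 2 and 5 dpf, n = 30. Body length (µm), ocular distance (µm) and eye surface area (µm²) are measured from the images.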

[12] = Stability of the compound in PBS containing 10% DMSO at 37 degC measured after 9 hrs by HPLC analysis; assay type: physicochemical; details: PBS containing 10% DMSO; read-out: Stability
[13] = Selectivity index, ratio of cytotoxic concentration for African green monkey Vero cells by MTT assay to MIC for Mycobacterium tuberculosis H37Rv ATCC 27294; assay type: toxicity; details: read-out: Selectivity Index
[14] = Stability of the compound in PBS containing 10% DMSO at 25 degC measured after 6 hrs by HPLC analysis; assay type: physicochemical; details: buffer
[15] = Stability of the compound in PBS containing 10% DMSO at 37 degC measured immediately by HPLC analysis; assay type: physicochemical; details: read-out: Stability
[16] = Stability of the compound in PBS containing 10% DMSO at 25 degC measured after 48 hrs by HPLC analysis; assay type: physicochemical; details: buffer
[17] = Stability of the compound in PBS containing 10% DMSO at 37 degC measured after 3 hrs by HPLC analysis; assay type: physicochemical; details: read-out: Stability
[18] = Stability of the compound in PBS containing 10% DMSO at 25 degC measured after 24 hrs by HPLC analysis; assay type: physicochemical; details: buffer
[19] = Selectivity index, ratio of cytotoxic concentration for human HepG2 cells by MTT assay to MIC for Mycobacterium tuberculosis H37Rv ATCC 27294; assay type: toxicity; details: read-out: Selectivity Index
[20] = organism: Danio rerio; test: Cardiotoxicity in Zebrafish AB embryos assessed as heart beat rate at 20 uM measured at 2 days post fertilization by stereomicroscopic method (reference value: 128.7 to 146.3 bpm); assay type: organism-based; details: in vivo, 48 h
[21] = Cytotoxicity against African green monkey Vero assessed as cell viability at 10 ug/ml after 72 hrs by neutral red uptake assay (reference value: 100%); assay type: cell-based; details: chlorocebus sabaeus, Vero cells; read-out: Activity
Procedure, shortened: (§1)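 Seeding was 2×10^3/well for HepG2 and HaCat and 1×10^3/well for Vero. After 24 h, cells received 10 µg/mL final (2% DMSO) for 72 h at 37 °C, 5% CO2. They were washed with PBS, given neutral red 25 µg/mL in serum-free medium for 3 h, washed, and extracted 30 min with acetic acid/EtOH/water 1:50:49. A540 was read. Viability is relative to 2% DMSO controls; mean ± SEM, three experiments in triplicate.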

[22] = Cytotoxicity against human HepG2 cells assessed as cell viability at 10 ug/ml after 72 hrs by neutral red uptake assay (reference value: 100%); assay type: cell-based; details: read-out: Activity; procedure, shortened: as §1
[23] = Stability of the compound in PBS containing 10% DMSO at 25 degC measured after 3 hrs by HPLC analysis; assay type: physicochemical; details: buffer
[24] = Stability of the compound in PBS containing 10% DMSO at 37 degC measured after 6 hrs by HPLC analysis; assay type: physicochemical; details: read-out: Stability
[25] = Stability of the compound in PBS containing 10% DMSO at 25 degC measured immediately by HPLC analysis; assay type: physicochemical; details: read-out: Stability
[26] = organism: Danio rerio; test: Toxicity in Zebrafish AB embryos assessed as effect on larval survival rate at 3 to 20 uM; assay type: organism-based; details: in vivo
Procedure, shortened: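 Wild-type AB zebrafish embryos are exposed from 2 hpf to 5 dpf at 3.0, 15.0 and 20.0 µM in fish water with 1% DMSO, at 28 °C on a 14/10 h light-dark cycle. Controls are fish water alone and 1% DMSO. Survival and hatching are checked daily under a stereomicroscope.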

[27] = organism: Danio rerio; test: Cardiotoxicity in Zebrafish AB embryos assessed as heart beat rate at 3 uM measured at 2 days post fertilization by stereomicroscopic method (reference value: 128.7 to 146.3 bpm); assay type: organism-based; details: in vivo, 48 h
[28] = organism: Danio rerio; test: Cardiotoxicity in Zebrafish AB embryos assessed as heart beat rate at 20 uM measured at 5 days post fertilization by stereomicroscopic method (reference value: 148.1 to 158.2 bpm); assay type: organism-based; details: in vivo, 120 h

O=C(CSc1nc2ccccc2c(=O)[nH]1)NCC1CCCCC1
selectivity ratio [1]: ≤ 32
Stability [2]: 116%
MIC [3]: 0.94 µM (≈ 0.312 µg/mL)
remaining at 12 h [4]: 111%
Activity [5]: 158.9 bpm
Activity [6]: Non-Toxic
viability at 72 h, 10 ug/ml [7]: 89%
selectivity ratio [8]: ≤ 32
selectivity ratio [9]: ≤ 32
Stability [10]: 112%
Activity [11]: Non-Toxic
remaining at 9 h [12]: 112%
selectivity ratio [13]: ≤ 32
Stability [14]: 115%
remaining at 0 h [15]: 100%
Stability [16]: 125%
remaining at 3 h [17]: 106%
Stability [18]: 114%
selectivity ratio [19]: ≤ 32
Activity [20]: 152.6 bpm
viability at 72 h, 10 ug/ml [21]: 97%
viability at 72 h, 10 ug/ml [22]: 97%
Stability [23]: 103%
remaining at 6 h [24]: 109%
remaining at 0 h [25]: 100%
Activity [26]: Non-Toxic
Activity [27]: 140.7 bpm
Activity [28]: 152.5 bpm

CC1CCC(NC(=O)CSc2nc3ccccc3c(=O)[nH]2)CC1 (configuration not stated)
selectivity ratio [1]: ≤ 32
Stability [2]: 99%
MIC [3]: 0.24 µM (≈ 0.0795 µg/mL)
remaining at 12 h [4]: 70%
Activity [5]: 150.3 bpm
Activity [6]: Non-Toxic
viability at 72 h, 10 ug/ml [7]: 84%
selectivity ratio [8]: ≤ 32
selectivity ratio [9]: ≤ 32
Stability [10]: 100%
Activity [11]: Non-Toxic
remaining at 9 h [12]: 69%
selectivity ratio [13]: ≤ 32
Stability [14]: 97%
remaining at 0 h [15]: 100%
Stability [16]: 125%
remaining at 3 h [17]: 80%
Stability [18]: 111%
selectivity ratio [19]: ≤ 32
Activity [20]: 146.4 bpm
viability at 72 h, 10 ug/ml [21]: 95%
viability at 72 h, 10 ug/ml [22]: 96%
Stability [23]: 97%
remaining at 6 h [24]: 59%
remaining at 0 h [25]: 100%
Activity [26]: Non-Toxic
Activity [27]: 122.3 bpm
Activity [28]: 152.2 bpm

C[C@H]1CC[C@H](NC(=O)CSc2nc3ccccc3c(=O)[nH]2)CC1
selectivity ratio [1]: ≤ 32
Stability [2]: 64%
MIC [3]: 0.24 µM (≈ 0.0795 µg/mL)
remaining at 12 h [4]: 70%
Activity [5]: 157.4 bpm
Activity [6]: Non-Toxic
viability at 72 h, 10 ug/ml [7]: 88%
selectivity ratio [8]: ≤ 32
selectivity ratio [9]: ≤ 32
Stability [10]: 47%
remaining at 9 h [12]: 77%
selectivity ratio [13]: ≤ 32
Stability [14]: 67%
remaining at 0 h [15]: 100%
Stability [16]: 20%
remaining at 3 h [17]: 83%
Stability [18]: 26%
selectivity ratio [19]: ≤ 32
Activity [20]: 150.2 bpm
viability at 72 h, 10 ug/ml [21]: 93%
viability at 72 h, 10 ug/ml [22]: 97%
Stability [23]: 76%
remaining at 6 h [24]: 87%
remaining at 0 h [25]: 100%
Activity [26]: Non-Toxic
Activity [27]: 135.5 bpm
Activity [28]: 153.8 bpm

CC1CCCC(NC(=O)CSc2nc3ccccc3c(=O)[nH]2)C1 (configuration not stated)
selectivity ratio [1]: ≤ 32
Stability [2]: 100%
MIC [3]: 0.24 µM (≈ 0.0795 µg/mL)
remaining at 12 h [4]: 100%
Activity [5]: 157.4 bpm
Activity [6]: Non-Toxic
viability at 72 h, 10 ug/ml [7]: 89%
selectivity ratio [8]: ≤ 32
selectivity ratio [9]: ≤ 32
Stability [10]: 102%
Activity [11]: Non-Toxic
remaining at 9 h [12]: 97%
selectivity ratio [13]: ≤ 32
Stability [14]: 102%
remaining at 0 h [15]: 100%
Stability [16]: 95%
remaining at 3 h [17]: 96%
Stability [18]: 100%
selectivity ratio [19]: ≤ 32
Activity [20]: 152.2 bpm
viability at 72 h, 10 ug/ml [21]: 95%
viability at 72 h, 10 ug/ml [22]: 95%
Stability [23]: 101%
remaining at 6 h [24]: 101%
remaining at 0 h [25]: 100%
Activity [26]: Non-Toxic
Activity [27]: 151.2 bpm
Activity [28]: 160.9 bpm

O=C(CSc1nc2ccccc2c(=O)[nH]1)NC1CCCCCC1
selectivity ratio [1]: ≤ 32
Stability [2]: 91%
MIC [3]: 0.48 µM (≈ 0.159 µg/mL)
remaining at 12 h [4]: 81%
Activity [5]: 160.4 bpm
Activity [6]: Non-Toxic
viability at 72 h, 10 ug/ml [7]: 91%
selectivity ratio [8]: ≤ 32
selectivity ratio [9]: ≤ 32
Stability [10]: 92%
Activity [11]: Non-Toxic
remaining at 9 h [12]: 68%
selectivity ratio [13]: ≤ 32
Stability [14]: 90%
remaining at 0 h [15]: 100%
Stability [16]: 123%
remaining at 3 h [17]: 81%
Stability [18]: 122%
selectivity ratio [19]: ≤ 32
Activity [20]: 148.4 bpm
viability at 72 h, 10 ug/ml [21]: 94%
viability at 72 h, 10 ug/ml [22]: 105%
Stability [23]: 80%
remaining at 6 h [24]: 67%
remaining at 0 h [25]: 100%
Activity [26]: Non-Toxic
Activity [27]: 139.6 bpm
Activity [28]: 153.8 bpm

CC1CCCCC1NC(=O)CSc1nc2ccccc2c(=O)[nH]1 (configuration not stated)
selectivity ratio [1]: ≤ 32
Stability [2]: 127%
MIC [3]: 0.94 µM (≈ 0.312 µg/mL)
remaining at 12 h [4]: 70%
Activity [5]: 163.4 bpm
Activity [6]: Non-Toxic
viability at 72 h, 10 ug/ml [7]: 102%
selectivity ratio [8]: ≤ 32
selectivity ratio [9]: ≤ 32
Stability [10]: 137%
Activity [11]: Non-Toxic
remaining at 9 h [12]: 71%
selectivity ratio [13]: ≤ 32
Stability [14]: 122%
remaining at 0 h [15]: 100%
Stability [16]: 142%
remaining at 3 h [17]: 92%
Stability [18]: 138%
selectivity ratio [19]: ≤ 32
Activity [20]: 153.9 bpm
viability at 72 h, 10 ug/ml [21]: 95%
viability at 72 h, 10 ug/ml [22]: 101%
Stability [23]: 128%
remaining at 6 h [24]: 75%
remaining at 0 h [25]: 100%
Activity [26]: Non-Toxic
Activity [27]: 156.3 bpm
Activity [28]: 160.6 bpm
